Test results: the M2OR odorant receptor database
Numbering of substitutions follows the chain as printed.

Tests used:
Details in all cases: stereoisomer not certain
OR2A1 (Homo sapiens) = target: T1, OR2A1 (Homo sapiens) (UniProt Q8NGT9)
T1 sequence (whole entry): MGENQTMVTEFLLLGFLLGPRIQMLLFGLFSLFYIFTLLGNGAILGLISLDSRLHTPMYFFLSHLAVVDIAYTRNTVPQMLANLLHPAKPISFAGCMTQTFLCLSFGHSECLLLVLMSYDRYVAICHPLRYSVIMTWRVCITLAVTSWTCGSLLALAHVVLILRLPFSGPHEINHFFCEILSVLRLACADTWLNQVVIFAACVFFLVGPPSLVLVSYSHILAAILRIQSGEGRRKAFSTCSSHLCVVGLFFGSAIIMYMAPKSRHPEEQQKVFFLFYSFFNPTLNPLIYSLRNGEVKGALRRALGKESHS
Summary of the method: (§1)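 Assay methods differ from source to source, frequently being transient luciferase assays in mammalian cell lines. For each receptor–molecule pair, the label responsive (active) applies when the original authors judged the measured signal statistically different from baseline, and non-responsive (inactive) applies otherwise.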

OR1L3 (Homo sapiens) = target: T2, OR1L3 (Homo sapiens) (UniProt Q8NH93)
T2 sequence (whole entry): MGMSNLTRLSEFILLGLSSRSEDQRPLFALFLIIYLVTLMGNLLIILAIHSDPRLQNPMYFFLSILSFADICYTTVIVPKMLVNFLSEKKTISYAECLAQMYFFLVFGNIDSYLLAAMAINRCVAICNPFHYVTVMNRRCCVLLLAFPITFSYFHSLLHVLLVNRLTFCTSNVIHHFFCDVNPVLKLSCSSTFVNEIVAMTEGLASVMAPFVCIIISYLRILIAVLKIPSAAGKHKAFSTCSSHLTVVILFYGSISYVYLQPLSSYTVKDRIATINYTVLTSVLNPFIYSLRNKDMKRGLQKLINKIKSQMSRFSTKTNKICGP
Summary of the method: as §1

OR1L4 (Homo sapiens) = target: T3, OR1L4 (Homo sapiens) (UniProt Q8NGR5)
T3 sequence (whole entry): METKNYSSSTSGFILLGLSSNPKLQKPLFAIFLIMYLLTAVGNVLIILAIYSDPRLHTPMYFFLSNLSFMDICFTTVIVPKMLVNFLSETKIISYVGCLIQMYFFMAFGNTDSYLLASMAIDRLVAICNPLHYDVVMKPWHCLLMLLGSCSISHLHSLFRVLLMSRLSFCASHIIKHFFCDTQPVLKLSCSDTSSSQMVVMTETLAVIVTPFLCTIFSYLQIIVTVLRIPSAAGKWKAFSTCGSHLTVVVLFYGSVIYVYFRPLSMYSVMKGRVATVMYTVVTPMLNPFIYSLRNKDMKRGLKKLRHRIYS
Summary of the method: as §1

OR1L4 = test system: T4, OR1L4
T4 sequence (whole entry): T3 sequence (whole entry) with G234R
Summary of the method: as §1

OR1L6 = test system: T5, OR1L6
T5 sequence (whole entry): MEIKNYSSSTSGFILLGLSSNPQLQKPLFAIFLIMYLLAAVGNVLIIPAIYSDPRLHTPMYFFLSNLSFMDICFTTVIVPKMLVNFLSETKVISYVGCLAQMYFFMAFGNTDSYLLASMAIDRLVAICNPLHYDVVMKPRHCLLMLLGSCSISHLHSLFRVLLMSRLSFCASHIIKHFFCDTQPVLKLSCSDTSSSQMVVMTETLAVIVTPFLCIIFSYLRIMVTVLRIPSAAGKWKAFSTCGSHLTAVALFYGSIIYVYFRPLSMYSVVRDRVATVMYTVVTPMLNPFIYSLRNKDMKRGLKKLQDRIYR
Summary of the method: as §1

OR1L8 (Homo sapiens) = target: T6, OR1L8 (Homo sapiens) (UniProt Q8NGR8)
T6 sequence (whole entry): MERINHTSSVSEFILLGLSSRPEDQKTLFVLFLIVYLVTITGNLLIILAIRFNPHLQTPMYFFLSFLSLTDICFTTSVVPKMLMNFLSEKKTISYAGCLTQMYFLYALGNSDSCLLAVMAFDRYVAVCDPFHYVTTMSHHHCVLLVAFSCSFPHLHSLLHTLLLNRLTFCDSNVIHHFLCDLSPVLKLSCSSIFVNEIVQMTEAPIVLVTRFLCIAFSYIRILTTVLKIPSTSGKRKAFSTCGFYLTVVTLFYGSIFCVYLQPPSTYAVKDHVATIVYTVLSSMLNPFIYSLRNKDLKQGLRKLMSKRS
Summary of the method: as §1

OR1L8 T27P R211P = test system: T7, OR1L8 T27P R211P
T7 sequence (whole entry): T6 sequence (whole entry) with T27P, R211P
Summary of the method: as §1

OR1M1 (Homo sapiens) = target: T8, OR1M1 (Homo sapiens) (UniProt Q8NGA1)
T8 sequence (whole entry): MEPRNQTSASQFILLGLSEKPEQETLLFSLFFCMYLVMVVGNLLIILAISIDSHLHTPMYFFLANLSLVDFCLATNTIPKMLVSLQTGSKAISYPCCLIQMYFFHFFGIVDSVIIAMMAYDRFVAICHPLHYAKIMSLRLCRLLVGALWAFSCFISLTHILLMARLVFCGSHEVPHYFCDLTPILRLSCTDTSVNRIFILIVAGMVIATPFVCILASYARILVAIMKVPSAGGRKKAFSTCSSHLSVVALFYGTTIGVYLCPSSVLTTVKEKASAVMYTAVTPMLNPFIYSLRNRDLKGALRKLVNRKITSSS
Summary of the method: as §1

OR1N1 (Homo sapiens) = target: T9, OR1N1 (Homo sapiens) (UniProt Q8NGS0)
T9 sequence (whole entry): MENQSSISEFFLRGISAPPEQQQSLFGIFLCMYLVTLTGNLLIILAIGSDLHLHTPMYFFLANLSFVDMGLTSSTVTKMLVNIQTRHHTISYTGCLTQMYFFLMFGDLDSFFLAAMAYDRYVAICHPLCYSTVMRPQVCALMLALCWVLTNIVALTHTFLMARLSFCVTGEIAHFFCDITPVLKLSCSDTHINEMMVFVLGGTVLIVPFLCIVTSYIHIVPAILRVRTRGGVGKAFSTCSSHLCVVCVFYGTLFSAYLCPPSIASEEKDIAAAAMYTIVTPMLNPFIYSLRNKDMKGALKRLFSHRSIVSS
Summary of the method: as §1

OR1N2 W37R = test system: T10, OR1N2 W37R
T10 sequence (whole entry): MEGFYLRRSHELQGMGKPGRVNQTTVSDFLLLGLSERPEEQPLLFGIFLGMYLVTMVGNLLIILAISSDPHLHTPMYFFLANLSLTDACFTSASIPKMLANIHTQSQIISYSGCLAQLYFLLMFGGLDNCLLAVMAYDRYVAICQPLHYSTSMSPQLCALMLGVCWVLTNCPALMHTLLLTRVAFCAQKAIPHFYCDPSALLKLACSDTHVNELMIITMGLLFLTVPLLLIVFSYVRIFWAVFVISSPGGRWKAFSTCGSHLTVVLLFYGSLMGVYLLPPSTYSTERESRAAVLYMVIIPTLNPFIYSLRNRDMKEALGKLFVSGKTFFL
Summary of the method: as §1

OR1N2 = test system: T11, OR1N2
T11 sequence (whole entry): T10 sequence (whole entry) with R37W
Summary of the method: as §1

OR1Q1 (Homo sapiens) = target: T12, OR1Q1 (Homo sapiens) (UniProt Q15612)
T12 sequence (whole entry): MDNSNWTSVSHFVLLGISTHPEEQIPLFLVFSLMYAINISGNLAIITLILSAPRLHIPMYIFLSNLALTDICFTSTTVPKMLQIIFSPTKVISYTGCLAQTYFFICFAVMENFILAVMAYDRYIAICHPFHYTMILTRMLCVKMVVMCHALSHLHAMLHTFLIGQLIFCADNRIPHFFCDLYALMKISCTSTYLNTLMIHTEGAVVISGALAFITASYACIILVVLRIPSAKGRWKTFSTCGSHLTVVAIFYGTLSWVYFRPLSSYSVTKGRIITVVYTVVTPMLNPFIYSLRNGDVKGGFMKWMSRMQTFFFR
Summary of the method: as §1

OR1Q1 = test system: T13, OR1Q1
T13 sequence (whole entry): T12 sequence (whole entry) with Q24R, I163M
Summary of the method: as §1

OR1S1 (Homo sapiens) = target: T14, OR1S1 (Homo sapiens) (UniProt Q8NH92)
T14 sequence (whole entry): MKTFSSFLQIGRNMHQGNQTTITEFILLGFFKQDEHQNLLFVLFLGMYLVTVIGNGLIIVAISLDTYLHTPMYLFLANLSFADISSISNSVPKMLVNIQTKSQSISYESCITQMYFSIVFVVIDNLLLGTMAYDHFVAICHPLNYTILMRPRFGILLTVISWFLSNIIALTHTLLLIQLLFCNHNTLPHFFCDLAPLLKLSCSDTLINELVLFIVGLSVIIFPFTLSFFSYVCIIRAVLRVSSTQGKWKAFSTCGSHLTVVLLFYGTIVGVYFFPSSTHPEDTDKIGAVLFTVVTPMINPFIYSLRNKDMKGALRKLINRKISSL
Summary of the method: as §1

OR1S2 (Homo sapiens) = target: T15, OR1S2 (Homo sapiens) (UniProt Q8NGQ3)
T15 sequence (whole entry): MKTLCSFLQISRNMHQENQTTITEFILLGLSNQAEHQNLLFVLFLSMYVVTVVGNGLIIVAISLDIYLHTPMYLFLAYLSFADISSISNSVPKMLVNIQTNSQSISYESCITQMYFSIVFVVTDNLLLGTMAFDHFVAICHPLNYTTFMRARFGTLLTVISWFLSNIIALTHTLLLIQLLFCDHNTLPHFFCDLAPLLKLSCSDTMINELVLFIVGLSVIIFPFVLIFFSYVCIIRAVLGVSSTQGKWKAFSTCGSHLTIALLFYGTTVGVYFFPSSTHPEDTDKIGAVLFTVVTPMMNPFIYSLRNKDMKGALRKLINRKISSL
Summary of the method: as §1

OR1S2 E17G = test system: T16, OR1S2 E17G
T16 sequence (whole entry): T15 sequence (whole entry) with E17G
Summary of the method: as §1

OR1S2 V225T G240R = test system: T17, OR1S2 V225T G240R
T17 sequence (whole entry): T15 sequence (whole entry) with V225T, G240R
Summary of the method: as §1

OR2A1 S168C = test system: T18, OR2A1 S168C
T18 sequence (whole entry): T1 sequence (whole entry) with S168C
Summary of the method: as §1

OR1L6 (Homo sapiens) = target: T19, OR1L6 (Homo sapiens) (UniProt Q8NGR2)
T19 sequence (whole entry): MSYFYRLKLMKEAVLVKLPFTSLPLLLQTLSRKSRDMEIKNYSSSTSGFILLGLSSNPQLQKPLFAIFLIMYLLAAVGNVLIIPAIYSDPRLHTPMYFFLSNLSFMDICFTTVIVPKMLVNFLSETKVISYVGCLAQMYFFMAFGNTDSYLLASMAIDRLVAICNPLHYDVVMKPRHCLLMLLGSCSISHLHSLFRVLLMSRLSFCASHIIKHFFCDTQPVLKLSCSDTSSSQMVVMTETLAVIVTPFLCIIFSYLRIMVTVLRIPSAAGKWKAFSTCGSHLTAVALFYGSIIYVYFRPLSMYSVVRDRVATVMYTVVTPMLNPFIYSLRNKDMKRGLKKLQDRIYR
Summary of the method: as §1

OR1P1 (Homo sapiens) = OR1P1 (Homo sapiens) (UniProt Q8NH06)
Summary of the method: as §1

Measured: odorant receptor agonist call

OR1P1 (Homo sapiens), sequence (Q8NH06 whole entry K185A): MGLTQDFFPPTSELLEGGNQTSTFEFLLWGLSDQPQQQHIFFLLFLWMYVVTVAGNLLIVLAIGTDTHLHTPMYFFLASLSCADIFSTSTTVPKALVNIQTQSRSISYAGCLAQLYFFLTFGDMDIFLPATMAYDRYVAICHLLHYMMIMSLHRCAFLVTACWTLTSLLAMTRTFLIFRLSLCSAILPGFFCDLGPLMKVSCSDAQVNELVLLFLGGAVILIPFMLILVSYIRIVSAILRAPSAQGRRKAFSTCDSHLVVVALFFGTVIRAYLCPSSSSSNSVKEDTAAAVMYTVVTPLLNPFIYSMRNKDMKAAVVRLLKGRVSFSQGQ

C=C1CCC2CC1C2(C)C (centres undefined)
inactive: OR2A1 (Homo sapiens)

CCC1OC(C)=C(O)C1=O (centres undefined)
inactive: OR1L3 (Homo sapiens) | OR1L4 (Homo sapiens) | OR1L4 | OR1L6 | OR1L8 (Homo sapiens) | OR1L8 T27P R211P | OR1M1 (Homo sapiens) | OR1N1 (Homo sapiens) | OR1N2 W37R | OR1N2 | OR1Q1 (Homo sapiens) | OR1Q1 | OR1S1 (Homo sapiens) | OR1S2 (Homo sapiens) | OR1S2 E17G | OR1S2 V225T G240R | OR2A1 (Homo sapiens) | OR2A1 S168C

CCCCCCCCO
inactive: OR2A1 (Homo sapiens)

CCCCCCCCCCCC(=O)OCC
inactive: OR2A1 (Homo sapiens)

CCCCCC(S)C(C)CO (centres undefined)
inactive: OR1L3 (Homo sapiens) | OR1L4 (Homo sapiens) | OR1L6 (Homo sapiens) | OR1L8 (Homo sapiens) | OR1M1 (Homo sapiens) | OR1N1 (Homo sapiens) | OR1N2 | OR1Q1 (Homo sapiens) | OR1S1 (Homo sapiens) | OR1S2 (Homo sapiens) | OR2A1 (Homo sapiens)

CCCCCCCCCC(=O)OC
inactive: OR2A1 (Homo sapiens)

CC1=C(O)C(=O)C(C)O1 (centres undefined)
inactive: OR1L3 (Homo sapiens) | OR1L4 (Homo sapiens) | OR1L4 | OR1L6 | OR1L8 (Homo sapiens) | OR1L8 T27P R211P | OR1M1 (Homo sapiens) | OR1N1 (Homo sapiens) | OR1N2 W37R | OR1N2 | OR1Q1 (Homo sapiens) | OR1Q1 | OR1S1 (Homo sapiens) | OR1S2 (Homo sapiens) | OR1S2 E17G | OR1S2 V225T G240R | OR2A1 (Homo sapiens) | OR2A1 S168C

Cc1cnc(C)cn1
inactive: OR2A1 (Homo sapiens)

CC(=O)c1c(C)c([N+](=O)[O-])c(C(C)(C)C)c([N+](=O)[O-])c1C
inactive: OR1L3 (Homo sapiens) | OR1L4 (Homo sapiens) | OR1L6 (Homo sapiens) | OR1L8 (Homo sapiens) | OR1M1 (Homo sapiens) | OR1N1 (Homo sapiens) | OR1N2 | OR1P1 (Homo sapiens) | OR1Q1 (Homo sapiens) | OR1S1 (Homo sapiens) | OR1S2 (Homo sapiens) | OR2A1 (Homo sapiens)
